Screening results deposited in PubChem by several laboratories.
UCH37 DUB inh: inhibitors of human deubiquitinating enzyme UCH37; inhibition, % (test concentration not listed); purified proteasome/UCH37, Ub-AMC cleavage fluorescence; actives 0.33% (n = 330,000); Q9Y5K5;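 active means mean inhibition over replicate wells above about 20%, limit read from the data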;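 further: 0% = compound-free wells with enzyme and 100% = wells lacking proteasome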
Target sequence (Q9Y5K5 whole entry, looked up): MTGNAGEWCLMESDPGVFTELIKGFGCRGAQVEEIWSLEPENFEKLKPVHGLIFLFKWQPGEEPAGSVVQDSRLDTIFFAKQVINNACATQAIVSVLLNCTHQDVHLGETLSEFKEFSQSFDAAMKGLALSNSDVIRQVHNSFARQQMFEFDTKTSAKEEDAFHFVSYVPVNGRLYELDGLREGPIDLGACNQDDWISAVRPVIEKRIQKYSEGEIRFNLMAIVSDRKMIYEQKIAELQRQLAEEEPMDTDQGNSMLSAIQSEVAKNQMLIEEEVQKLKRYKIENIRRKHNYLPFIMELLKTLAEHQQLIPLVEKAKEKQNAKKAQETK
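Assay system: Proteasome-bound UCH37. Buffer or medium: pH 7.4 Tris-HCl (50 mM) with ovalbumin, ATP-MgCl2, DTT. Incubation: 30 min preincubation with enzyme, 25 min cleavage at room temperature. Measured by: fluorescence, ex 355 nm, em 460 nm. Read-out basis: percent inhibition. Control set: wells without proteasome as full block, compound-free enzyme plus substrate as uninhibited.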
MIN6 prolif: MIN6 beta-cell proliferation induction; proliferation, % at 10 µM; MIN6 cells proliferation, ATPlite luminescence, 48 h; cells starved in 0.2% serum; 100% = growth in 10% serum; AID 2380; actives 0.29% (n = 330,000);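 active means compounds whose signal lies at least 3.5 SD above the mean of all wells on their plate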;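 further: 0% = DMSO-treated cells in low-serum medium and 100% = 10% serum control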
NR1D1 modulator: modulators of human Rev-erb alpha DNA binding; activity, % at 10 µM; P20393; Rev-erbα–FITC-DNA binding, fluorescence polarization, 90 min; actives 0.79% (n = 370,000);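 active means activity above about 14%, limit read from the data; passing the limit was not always enough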;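 further: 0% = DMSO wells with 35 nM protein and 100% = DMSO wells with 750 nM protein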
PG9 binder: PG9 antibody binding by small molecule | actives 0.43% (n = 360,000) | AID 624416 | inhibition, % at 6.7 µM | TR-FRET gp120-PG9 antibody binding; in the data active means inhibition above about 8.5%
CR mimetic SO: caloric restriction mimetics inhibiting age-related superoxide in yeast | actives 0.18% (n = 330,000) | AID 2690 | S. cerevisiae aged cells, superoxide DHE fluorescence; stronger effect = lower value | superoxide response (% of plate mean), % at 10 µM;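 active means superoxide response under a set limit, about three screen SD below normal, cut at about 65% in these data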;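 further: yeast aged for seven days with compound at 30 °C before DHE staining; 100% = average MFI of all compound-treated wells on the plate with controls excluded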
Rce1 inhib: yeast Ras-converting enzyme inhibition; calls only; actives 0.27% (n = 290,000); AID 2563; yeast membranes, quenched prenylated peptide cleavage fluorescence; Q03530;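 active means fall in fluorescence gain of 50% or more versus controls, with final raw signal at or below 3038400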;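 further: plate controls were neutral control wells for no effect and wells lacking membranes for full effect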
CR mimetic CP: yeast aging superoxide inhibition, cherry pick confirmation; shares compounds with CR mimetic SO; AID 434994; superoxide response (% of plate), % at 10 µM; actives 1% (n = 850); S. cerevisiae aging, superoxide DHE fluorescence; stronger effect = lower value;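 active means superoxide signal below 65% of the plate average of sample wells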;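 further: cells aged with compound for 7 days at 30 degrees C before staining; 100% equals mean DHE fluorescence of all compound wells on the plate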
DHE fluor count: compound alters DHE oxidation or fluorescence in yeast. AID 435000. fluorescence response, % at 10 µM. 850 tested, under 10 active. shares compounds with CR mimetic SO. S. cerevisiae BY4741, flow cytometry; stronger effect = lower value;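 active means fluorescence response below 15%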;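 further: percent of the mean fluorescence averaged over all compound wells on the plate; lower means stronger quenching of DHE signal or ROS scavenging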
Active calls of the source: *; i = inactive; x = no result shown. Rows were chosen to be rich in hits. Some 1.9% of all compounds tested hit in one or more screens of this group.

SMILES	UCH37 DUB inh	MIN6 prolif	NR1D1 modulator	PG9 binder	CR mimetic SO	Rce1 inhib	CR mimetic CP	DHE fluor count
Cc1c(C(=O)O)oc2ccc(S(=O)(=O)NCc3ccc(F)cc3)cc12	-1	-1	1	2	75	i	x	x
CCc1ccc2c(c1)NC(=O)C2(C)Cc1ccccc1Cl (centres undefined)	x	x	-2	1	x	x	x	x
Clc1cccc(-c2ccc(C=Nc3ccc(N4CCOCC4)cc3)o2)c1	1	x	-1	-2	53*	i	93	96
CC(C)(C)c1ccc(NS(=O)(=O)c2ccc(N)cc2)cc1	3	-2	-3	0	93	i	131	119
CN(C)S(=O)(=O)c1ccc(Cl)c(NC(=O)CN2CCN(c3ccccn3)CC2)c1	5	-3	-10	-1	x	i	98	97
CC(=O)Nc1ccc(Nc2nnc(-c3ccc(O)cc3)c3ccccc23)cc1	6	-2	-5	-1	90	i	x	x
CC(Oc1cc2oc(=O)cc(-c3ccccc3)c2cc1Cl)C(=O)NCC1CCC(C(=O)O)CC1 (centres undefined)	-1	1	1	-2	121	i	x	x
Cc1cccc(NC(=O)c2c(C)nc3ccccn23)c1	2	-2	-8	-1	94	i	x	x
COc1ccc2c(c1)c(C=NNc1ccc(C(=O)O)cc1)c(C)n2C	-19	x	x	x	x	x	x	x
O=c1c2ccc(Cl)cc2nc(-c2ccc([N+](=O)[O-])cc2)n1O	6	-6	1	0	54*	i	87	90
O=C1CC(=C2c3ccccc3-c3ccccc32)C(=O)N1CCCCN1CCN(c2ccccc2)CC1	8	-2	x	x	15*	i	97	94
N#Cc1ccc(N2CCN(C(=O)c3cccc(F)c3)CC2)c(F)c1	4	-3	1	-1	109	i	99	102
CCOC(=O)N1CCN(S(=O)(=O)c2ccc(C(=O)Nc3nnc(C4CC4)o3)cc2)CC1	2	-3	1	-3	96	i	x	x
CCN(CC)S(=O)(=O)c1ccc(N2CCCC2)c(NC(=O)Cc2ccc(OC)cc2)c1	x	-6	-9	1	98	i	105	93
CN(c1ccccc1)S(=O)(=O)c1ccc(C(=O)Nc2nnc(C3CC3)o2)cc1	2	-5	4	1	95	x	98	100
CC(=NNC(N)=S)c1ccc2c(c1)OCCO2	3	x	x	x	x	x	x	x
O=C(O)Cn1c2ccccc2c2ccccc21	0	-1	2	-1	122	i	107	111
CCN(CC)Cc1c(C(=O)NN=Cc2cccc(OCc3cccc(Cl)c3)c2)nnn1-c1nonc1N	1	x	x	x	x	x	x	x
O=C(NN=Cc1ccncc1)/C(=C/c1ccccc1)NC(=O)c1ccccc1	5	x	x	x	x	x	x	x
CNC(=O)c1ccc(Nc2nnc(-c3ccc(C)c(S(=O)(=O)NCC4CCCO4)c3)c3ccccc23)cc1 (centres undefined)	x	-1	-2	0	103	i	110	114
Cc1ccc(S(=O)(=O)N2c3ccccc3-c3c(ssc3=S)C2(C)C)cc1	1	-3	10	-1	105	i	x	x
CCCn1c(=O)c(C(=O)OCC)c(O)c2cc(Br)ccc21	4	2	6	1	78	i	x	x
O=C1NC(=S)SC1=Cc1cccs1	10	x	1	-2	x	x	x	x
CC(C)CNC(=S)NNC(=O)c1csc2c1CCC(C)C2 (centres undefined)	-1	-2	-3	-1	59*	i	91	89
CC1CCN(c2oc(-c3ccco3)nc2S(=O)(=O)c2ccccc2)CC1	x	-3	9	-1	93	i	x	x
SMILES	UCH37 DUB inh	MIN6 prolif	NR1D1 modulator	PG9 binder	CR mimetic SO	Rce1 inhib	CR mimetic CP	DHE fluor count
O=C(/C=C/c1ccccc1[N+](=O)[O-])NCc1ccccc1Cl	1	2	-2	0	64*	i	116	105
Cc1cccc(-c2nc3sc(C)cc3c(=O)o2)c1	-2	-3	0	-1	113	i	x	x
COc1ccc(C=NNc2nc(-c3ccc(Cl)cc3)cc(C(F)(F)F)n2)cc1OC	0	x	x	x	x	x	x	x
Cc1cccc(NCC(=O)NN=Cc2ccc(Br)cc2)c1	4	x	x	x	x	x	x	x
CCN(c1ccccc1)S(=O)(=O)c1ccc(C(=O)Nc2nnc(C3CC3)o2)cc1	1	-4	-1	-2	99	i	97	90
CCOc1ccc(C(=O)N2CCN(c3ccccc3)CC2)cc1	x	-2	0	2	97	i	96	95
